Results: ChEMBL document CHEMBL4312018, “Novel benzimidazole phosphonates as potential inhibitors of protein prenylation” (Bioorg Med Chem Lett, 2019)
Activity calls are given as the source filed them.

Legend:
[1] = target: T1, Geranylgeranyl transferase type-2 (Homo sapiens) (UniProt P53611+Q92696); test: Inhibition of GGTase-2 in human RPMI8226 cells assessed as ratio of calnexin to Rab6 level at 5 mM after 48 hrs by immunoblot analysis relative to control; type: cell-based
Method in brief: (§1)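 After 48 h treatment, RPMI-8226 cells were extracted with Triton X-114 to give a detergent (membrane) fraction, which was immunoblotted for Rab6. Rab6 band density was normalized to calnexin and expressed relative to untreated cells. Blots are representative of three independent studies.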

[2] = target: T1, Geranylgeranyl transferase type-2 (Homo sapiens); test: Inhibition of GGtase-2 in human cells assessed as minimum effective dose causing => 20% decrease in Rab6 level after 48 hrs by immunoblot analysis; type: cell-based
Method in brief: (§2)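 The lowest effective concentration in RPMI-8226 cells after 48 h requires both criteria below: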

[3] = target: T1, Geranylgeranyl transferase type-2 (Homo sapiens); test: Inhibition of GGTase-2 in human RPMI8226 cells assessed as ratio of calnexin to Rab6 level at […] after 48 hrs by immunoblot analysis relative to control; type: cell-based
[4] = target: T1, Geranylgeranyl transferase type-2 (Homo sapiens); test: Inhibition of GGTase-2 in human RPMI8226 cells assessed as ratio of calnexin to Rab6 level at 1 mM after 48 hrs by immunoblot analysis relative to control; type: cell-based; method in brief: as §1
[5] = target: T2, Farnesyl pyrophosphate synthase (Homo sapiens) (UniProt P14324)
T2 sequence (whole entry): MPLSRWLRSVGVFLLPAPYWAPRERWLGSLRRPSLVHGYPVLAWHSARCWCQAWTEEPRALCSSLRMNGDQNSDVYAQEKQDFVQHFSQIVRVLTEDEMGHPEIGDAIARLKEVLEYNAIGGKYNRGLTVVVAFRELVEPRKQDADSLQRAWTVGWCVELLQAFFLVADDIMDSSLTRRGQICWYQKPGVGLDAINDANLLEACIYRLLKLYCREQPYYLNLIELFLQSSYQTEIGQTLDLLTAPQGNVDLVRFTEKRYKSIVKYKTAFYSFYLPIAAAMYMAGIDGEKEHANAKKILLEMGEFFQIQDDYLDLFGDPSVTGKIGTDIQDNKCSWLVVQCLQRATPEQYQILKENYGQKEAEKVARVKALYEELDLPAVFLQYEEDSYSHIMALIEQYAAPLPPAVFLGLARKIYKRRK

[6] = target: T3, Farnesyl pyrophosphate synthase (Homo sapiens, UniProt P14324); test: Inhibition of FDPS (unknown origin) using [14C] IPP and GPP as substrate preincubated for 10 mins followed by substrate addition and measured after 30 min by liquid scintillation counting method
T3 sequence (P14324 whole entry): T2 sequence (whole entry)

[7] = target: Protein farnesyltransferase (Rattus norvegicus, UniProt Q02293+Q04631); test: Inhibition of recombinant rat FTase expressed in Escherichia coli using dansyl-GCVLS as substrate after 1.5 hrs by spectrofluorimetric analysis
[8] = target: T4, Geranylgeranyl transferase type I (Homo sapiens) (UniProt P49354+P53609); test: Inhibition of GGtase-1 in human RPMI8226 cells assessed as disruption of Rap1a geranylgeranylation at 1 to 5 mM incubated for 48 hrs by immunoblot analysis; type: cell-based
[9] = target: T5, Geranylgeranyl transferase type-2 (Rattus norvegicus, UniProt Q08602+Q08603); test: Inhibition of recombinant rat RabGGTase expressed in Escherichia coli using Rab7 as substrate and [3H]geranylgeranyl pyrophosphate after 20 mins by liquid scintillation analysis
T5 sequence (Q08603 whole entry): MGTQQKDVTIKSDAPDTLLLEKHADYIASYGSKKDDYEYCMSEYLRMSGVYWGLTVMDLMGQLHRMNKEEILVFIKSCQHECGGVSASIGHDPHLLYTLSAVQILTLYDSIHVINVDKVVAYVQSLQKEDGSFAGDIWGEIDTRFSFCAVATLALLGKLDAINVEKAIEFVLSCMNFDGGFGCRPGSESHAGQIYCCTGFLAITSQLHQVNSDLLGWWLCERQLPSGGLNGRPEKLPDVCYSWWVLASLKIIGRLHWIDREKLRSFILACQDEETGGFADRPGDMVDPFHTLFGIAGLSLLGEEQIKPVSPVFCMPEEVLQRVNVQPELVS
T5 sequence (Q08602 whole entry): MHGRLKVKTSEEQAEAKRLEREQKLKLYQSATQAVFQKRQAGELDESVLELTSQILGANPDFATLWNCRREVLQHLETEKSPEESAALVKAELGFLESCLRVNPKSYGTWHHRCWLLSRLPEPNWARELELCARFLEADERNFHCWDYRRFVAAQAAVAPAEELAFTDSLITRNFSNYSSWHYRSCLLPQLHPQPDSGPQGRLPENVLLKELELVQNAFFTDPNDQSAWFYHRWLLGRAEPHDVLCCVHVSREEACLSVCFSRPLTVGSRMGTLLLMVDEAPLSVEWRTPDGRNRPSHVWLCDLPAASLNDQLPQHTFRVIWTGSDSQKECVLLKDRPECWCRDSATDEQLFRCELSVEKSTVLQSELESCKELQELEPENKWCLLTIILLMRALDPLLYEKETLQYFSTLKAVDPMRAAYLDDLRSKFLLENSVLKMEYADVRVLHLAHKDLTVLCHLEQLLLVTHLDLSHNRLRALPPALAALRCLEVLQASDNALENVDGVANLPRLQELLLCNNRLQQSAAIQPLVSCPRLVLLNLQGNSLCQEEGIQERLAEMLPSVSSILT

[10] = target: T1, Geranylgeranyl transferase type-2 (Homo sapiens); test: Inhibition of GGtase-2 in human RPMI8226 cells assessed as increase in intracellular lambda light chain level at 1 to 5 mM incubated for 48 hrs […]; type: cell-based
Method in brief: (§3)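 RPMI-8226 cells were incubated 48 h with the compound or medium alone. Intracellular lambda light chain was quantified by ELISA and expressed as percent of untreated control (mean ± SD, n=3). Significance versus control was judged by t-test, p<0.05.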

[11] = target: T1, Geranylgeranyl transferase type-2 (Homo sapiens); test: Inhibition of GGtase-2 in human cells assessed as minimum effective dose required for increase in intracellular lambda chain level after 48 hrs by ELISA; type: cell-based; method in brief: as §2
[12] = target: T6, Protein farnesyltransferase (Homo sapiens) (UniProt P49354+P49356); test: Inhibition of FTase in human RPMI8226 cells assessed as disruption of H-ras farnesylation at 1 to 5 mM incubated for 48 hrs by immunoblot analysis; type: cell-based
[13] = target: geranylgeranyltransferase type-I (Rattus norvegicus, UniProt P53610+Q04631); test: Inhibition of recombinant rat GGtase-1 expressed in Escherichia coli using dansyl-GCVLL as substrate after 1.5 hrs by spectrofluorimetric analysis
[14] = target: T2, Farnesyl pyrophosphate synthase (Homo sapiens); remark: listed apart in the source
[15] = target: T7, Geranylgeranyl pyrophosphate synthase (Homo sapiens, UniProt O95749); test: Inhibition of GGDPS (unknown origin) using [14C] IPP and FPP as substrate preincubated for 10 mins followed by substrate addition and measured after 30 min by liquid scintillation counting method
T7 sequence (O95749 whole entry): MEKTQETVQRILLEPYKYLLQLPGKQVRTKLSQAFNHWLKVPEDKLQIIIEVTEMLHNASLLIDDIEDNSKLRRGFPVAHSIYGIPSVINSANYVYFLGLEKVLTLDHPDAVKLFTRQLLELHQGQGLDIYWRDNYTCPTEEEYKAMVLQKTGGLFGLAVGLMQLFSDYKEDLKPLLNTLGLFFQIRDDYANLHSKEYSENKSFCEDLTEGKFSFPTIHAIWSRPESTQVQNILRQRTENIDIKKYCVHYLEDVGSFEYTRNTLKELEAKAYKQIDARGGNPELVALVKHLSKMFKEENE

[16] = target: T1, Geranylgeranyl transferase type-2 (Homo sapiens); test: Inhibition of GGtase-2 in human cells assessed as decrease in Rab6 level at =< 5 mM after 48 hrs by immunoblot analysis relative to control; type: cell-based; method in brief: as §1
[17] = target: T2, Farnesyl pyrophosphate synthase (Homo sapiens); test: Inhibition of FDPS in human RPMI8226 cells assessed as unmodified Rap1a level at =< 5 mM after 48 hrs by immunoblot analysis; type: cell-based
Method in brief: (§4)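 RPMI-8226 cells were exposed for 48 h. The lowest effective concentration counts only when two read-outs agree. Unmodified Rap1a must be visible on immunoblot of whole-cell lysate, using an antibody that detects only unmodified protein.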

[18] = target: T1, Geranylgeranyl transferase type-2 (Homo sapiens); test: Inhibition of GGtase-2 in human cells assessed as increase in intracellular lambda chain at =< 5 mM level after 48 hrs by ELISA; type: cell-based; method in brief: as §3
[19] = target: T2, Farnesyl pyrophosphate synthase (Homo sapiens); test: Inhibition of FDPS in human RPMI8226 cells assessed as increase in intracellular lambda chain level at =< 5 mM after 48 hrs by ELISA; type: cell-based
Method in brief: (§5)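 RPMI-8226 cells were exposed for 48 h, and intracellular lambda light chain was measured by ELISA as percent of untreated control. The lowest effective concentration also requires unmodified Rap1a to be visible on whole-cell-lysate immunoblot with an unmodified-specific antibody. The ELISA rise must be statistically significant.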

Homo sapiens = species: Homo sapiens; test: Selectivity ratio of IC50 for GGDPS (unknown origin) to IC50 for FDPS (unknown origin)
[20] = target: T6, Protein farnesyltransferase (Homo sapiens); test: Inhibition of FTase in human RPMI8226 cells assessed as disruption of H-ras farnesylation at 10 to 100 uM incubated for 48 hrs by immunoblot analysis; type: cell-based
[21] = target: T1, Geranylgeranyl transferase type-2 (Homo sapiens); test: Inhibition of GGtase-2 in human RPMI8226 cells assessed as accumulation of intracellular lambda light chain level at 10 to 100 uM after 48 hrs by immunoblot analysis; type: cell-based
[22] = target: T6, Protein farnesyltransferase (Homo sapiens); test: Inhibition of FTase in human RPMI8226 cells assessed as disruption of H-ras farnesylation at 10 to 100 uM after 48 hrs in presence of lovastatin by immunoblot analysis; type: cell-based
Method in brief: (§6)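 Whole-cell lysates were then immunoblotted for H-Ras and unmodified Rap1a, using an antibody specific to the unprenylated protein. β-tubulin was the loading control.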

[23] = target: T4, Geranylgeranyl transferase type I (Homo sapiens); test: Inhibition of GGtase-1 in human RPMI8226 cells assessed as disruption of Rap1a geranylgeranylation at 10 to 100 uM after 48 hrs in presence lovastatin by immunoblot analysis; type: cell-based; method in brief: as §6
[24] = target: T4, Geranylgeranyl transferase type I (Homo sapiens); test: Inhibition of GGtase-1 in human RPMI8226 cells assessed as disruption of Rap1a geranylgeranylation at 10 to 100 uM incubated for 48 hrs by immunoblot analysis; type: cell-based
[25] = target: T6, Protein farnesyltransferase (Homo sapiens); test: Inhibition of FTase in human RPMI8226 cells assessed as disruption of H-ras farnesylation at 0.5 uM after 48 hrs by immunoblot analysis; type: cell-based
[26] = target: T4, Geranylgeranyl transferase type I (Homo sapiens); test: Inhibition of GGtase-1 in human RPMI8226 cells assessed as disruption of Rap1a geranylgeranylation at 0.5 uM after 48 hrs by immunoblot analysis; type: cell-based
[27] = target: T1, Geranylgeranyl transferase type-2 (Homo sapiens); test: Inhibition of GGtase-2 in human RPMI8226 cells assessed as decrease in Rab6 level at =< 1 mM after 48 hrs by immunoblot analysis relative to control; type: cell-based; method in brief: as §1
[28] = target: T2, Farnesyl pyrophosphate synthase (Homo sapiens); test: Inhibition of FDPS in human RPMI8226 cells assessed as unmodified Rap1a level at =< 1 mM after 48 hrs by immunoblot analysis; type: cell-based; method in brief: as §4
[29] = target: T1, Geranylgeranyl transferase type-2 (Homo sapiens); test: Inhibition of GGtase-2 in human RPMI8226 cells assessed as increase in intracellular lambda chain at =< 1 mM level after 48 hrs by ELISA; type: cell-based; method in brief: as §3
[30] = target: T4, Geranylgeranyl transferase type I (Homo sapiens); test: Inhibition of GGtase-1 in human RPMI8226 cells assessed as disruption of Rap1a geranylgeranylation after 48 hrs immunoblot analysis; type: cell-based
[31] = target: T2, Farnesyl pyrophosphate synthase (Homo sapiens); test: Inhibition of FDPS in human RPMI8226 cells assessed as increase in intracellular lambda chain level at =< 1mM after 48 hrs by ELISA; type: cell-based; method in brief: as §5
[32] = target: T6, Protein farnesyltransferase (Homo sapiens); test: Inhibition of FTase in human RPMI8226 cells assessed as disruption of H-ras farnesylation after 48 hrs by immunoblot analysis; type: cell-based

Compound	LED [2] [mM]	LED [5] [mM]	IC50 [6] [µM]	IC50 [7] [µM]	IC50 [9] [µM]	LED [11] [mM]	IC50 [13] [µM]	LED [14] [mM]	IC50 [15] [µM]	further results
O=C(O)C(Cn1cnc2ccccc21)P(=O)(O)O (stereo unspecified)	1	1	> 100	125	198	1	> 1000	1	> 100	fold change (FC) [1]: 0.3; FC [3]: 0.4; fold change (FC) [4]: 0.6; inhibition [8]: inactive; inhibition [10]: Active; inhibition [12]: inactive
O=C(O)C(Cn1cnc2cc(F)c(F)cc21)P(=O)(O)O (stereo unspecified)			> 100	450	> 1000		145		> 100	inhibition [16]: inactive; inhibition [17]: inactive; inhibition [18]: inactive; inhibition [19]: inactive
O=P(O)(O)C(Cn1cnc2cc(F)c(F)cc21)P(=O)(O)O	0.5	0.5	0.15	340	738	0.5	122	0.5	87	Ratio IC50 (Homo sapiens): 580
CC(Cn1cnc2ccccc21)(C(=O)O)P(=O)(O)O (stereo unspecified)	5	5	> 100	> 1000	810	5	> 1000	5	> 100	
O=P(O)(O)C(Cn1cnc2ccccc21)P(=O)(O)O	0.025		0.024	830	> 1000		> 1000		20.5	inhibition [20]: Active; inhibition [21]: Active; inhibition [22]: Active; inhibition [23]: Active; inhibition [24]: Active
CC[C@H](C)C(=O)O[C@H]1C[C@@H](C)C=C2C=C[C@H](C)[C@H](CC[C@@H]3C[C@@H](O)CC(=O)O3)[C@H]21										inhibition [25]: Active; inhibition [26]: Active
Cc1cc2ncn(CC(C(=O)O)P(=O)(O)O)c2cc1C (stereo unspecified)			> 100	> 1000	> 1000		> 1000		> 100	inhibition [16]: inactive; inhibition [17]: inactive; inhibition [18]: inactive; inhibition [19]: inactive
CC(Cn1cnc2ccccc21)(P(=O)(O)O)P(=O)(O)O			1	> 1000	> 1000		> 1000		> 100	inhibition [27]: inactive; inhibition [28]: inactive; inhibition [29]: inactive; inhibition [30]: inactive; inhibition [31]: inactive; inhibition [32]: inactive
